Test results as given in ChEMBL document CHEMBL4118076, “Azide-alkyne cycloaddition towards 1H-1,2,3-triazole-tethered gatifloxacin and isatin conjugates: Design, synthesis and in vitro anti-mycobacterial evaluation” (Eur J Med Chem, 2017).
≈ marks a conversion by molar mass, not a printed value.

Columns and labels:
[1] = test system: Mycobacterium tuberculosis; test: Antimycobacterial activity against Mycobacterium tuberculosis H37Rv after 3 to 7 days by rapid direct susceptibility test; type: functional
Outline: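 Two-fold DMSO dilutions, 0.0125 to 200 μg/mL for H37Rv and 0.062 to 128 μg/mL for the MDR strain (resistant to INH, RIF and ethambutol), mixed with suspension containing 4×10^-3 mg cells. Sealed plates incubated at 37 °C in a wet box. Growth was read visually under high magnification at 3 days and again 7 days later. MIC is the lowest concentration giving complete growth inhibition.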

[2] = Cytotoxicity against African green monkey Vero cells assessed as reduction in cell viability after 72 hrs by MTT assay; type: cell-based; settings: chlorocebus sabaeus
Outline: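 VERO cells kept in MEM with Earle's salts + 10% FBS, 37 °C, 5% CO2; seeded 1×10^4 cells/well, recovered 24 h, then medium swapped for assay medium with compound (DMSO-dissolved, 1000 to 4 μg/mL) or drug-free. Viability by MTT after 72 h exposure; CC50 calculated by Bliss analysis.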

[3] = test system: Mycobacterium tuberculosis; test: Potency index, ratio of gatifloxacin MIC90 to compound MIC90 for Mycobacterium tuberculosis H37Rv; type: functional
[4] = test system: Mycobacterium tuberculosis; test: Potency index, ratio of rifampicin MIC90 to compound MIC90 for Mycobacterium tuberculosis H37Rv; type: functional

| Compound | MIC90 [1] | CC50 at 72 h [2] | Ratio [3] | Ratio [4] |
| --- | --- | --- | --- | --- |
| COc1c(N2CCN(Cc3cn(CCN4C(=O)C(=O)c5cc(Cl)ccc54)nn3)C(C)C2)c(F)cc2c(=O)c(C(=O)O)cn(C3CC3)c12 (centres undefined) | 0.39 µg/mL (≈ 0.587 µM) | 62.5 µg/mL (≈ 94.1 µM) | – | – |
| COc1c(N2CCN(Cc3cn(CCN4C(=O)C(=O)c5ccccc54)nn3)C(C)C2)c(F)cc2c(=O)c(C(=O)O)cn(C3CC3)c12 (centres undefined) | 1.56 µg/mL (≈ 2.48 µM) | 125 µg/mL (≈ 199 µM) | – | – |
| CO/N=C1\C(=O)N(CCn2cc(CN3CCN(c4c(F)cc5c(=O)c(C(=O)O)cn(C6CC6)c5c4OC)CC3C)nn2)c2ccc(C)cc21 (centres undefined) | 1.56 µg/mL (≈ 2.32 µM) | 31.2 µg/mL (≈ 46.4 µM) | – | – |
| COc1c(N2CCN(Cc3cn(CCN4C(=O)/C(=N\O)c5cc(Cl)ccc54)nn3)C(C)C2)c(F)cc2c(=O)c(C(=O)O)cn(C3CC3)c12 (centres undefined) | 0.78 µg/mL (≈ 1.15 µM) | 31.2 µg/mL (≈ 45.9 µM) | – | – |
| COc1c(N2CCN(Cc3cn(CCN4C(=O)/C(=N\O)c5ccccc54)nn3)C(C)C2)c(F)cc2c(=O)c(C(=O)O)cn(C3CC3)c12 (centres undefined) | 3.12 µg/mL (≈ 4.84 µM) | 250 µg/mL (≈ 388 µM) | – | – |
| COc1c(N2CCN(Cc3cn(CCN4C(=O)C(=O)c5cc(C)ccc54)nn3)C(C)C2)c(F)cc2c(=O)c(C(=O)O)cn(C3CC3)c12 (centres undefined) | 1.56 µg/mL (≈ 2.42 µM) | 250 µg/mL (≈ 388 µM) | – | – |
| COc1c(N2CCN(Cc3cn(CCN4C(=O)C(=O)c5cc(F)ccc54)nn3)C(C)C2)c(F)cc2c(=O)c(C(=O)O)cn(C3CC3)c12 (centres undefined) | 0.78 µg/mL (≈ 1.2 µM) | 125 µg/mL (≈ 193 µM) | – | – |
| COc1c(N2CCN(Cc3cn(CCN4C(=O)/C(=N\O)c5cc(F)ccc54)nn3)C(C)C2)c(F)cc2c(=O)c(C(=O)O)cn(C3CC3)c12 (centres undefined) | 1.56 µg/mL (≈ 2.35 µM) | 7.8 µg/mL (≈ 11.8 µM) | – | – |
| CO/N=C1\C(=O)N(CCn2cc(CN3CCN(c4c(F)cc5c(=O)c(C(=O)O)cn(C6CC6)c5c4OC)CC3C)nn2)c2ccc(Cl)cc21 (centres undefined) | 0.1 µg/mL (≈ 0.144 µM) | 7.8 µg/mL (≈ 11.3 µM) | 4 - 8 | 4 - 8 |
| COc1c(N2CCN(Cc3cn(CCN4C(=O)/C(=N\O)c5cc(C)ccc54)nn3)C(C)C2)c(F)cc2c(=O)c(C(=O)O)cn(C3CC3)c12 (centres undefined) | 6.25 µg/mL (≈ 9.49 µM) | 62.5 µg/mL (≈ 94.9 µM) | – | – |
| CO/N=C1\C(=O)N(CCn2cc(CN3CCN(c4c(F)cc5c(=O)c(C(=O)O)cn(C6CC6)c5c4OC)CC3C)nn2)c2ccccc21 (centres undefined) | 0.78 µg/mL (≈ 1.18 µM) | 62.5 µg/mL (≈ 94.9 µM) | – | – |
| CO/N=C1\C(=O)N(CCn2cc(CN3CCN(c4c(F)cc5c(=O)c(C(=O)O)cn(C6CC6)c5c4OC)CC3C)nn2)c2ccc(F)cc21 (centres undefined) | 0.2 µg/mL (≈ 0.296 µM) | 7.8 µg/mL (≈ 11.5 µM) | – | – |
| COc1c(N2CCNC(C)C2)c(F)cc2c(=O)c(C(=O)O)cn(C3CC3)c12 (centres undefined) [GATIFLOXACIN] | 0.78 µg/mL (≈ 2.08 µM) | – | – | – |
| NNC(=O)c1ccncc1 [ISONIAZID] | 0.05 µg/mL (≈ 0.365 µM) | – | – | – |
| CO[C@H]1/C=C/O[C@@]2(C)Oc3c(C)c(O)c4c(O)c(c(/C=N/N5CCN(C)CC5)c(O)c4c3C2=O)NC(=O)/C(C)=C\C=C\[C@H](C)[C@H](O)[C@@H](C)[C@@H](O)[C@@H](C)[C@H](OC(C)=O)[C@@H]1C [RIFAMPIN] | 0.39 µg/mL (≈ 0.474 µM) | – | – | – |
